According to ChEMBL document CHEMBL4382285, “Discovery of Novel Retigabine Derivatives as Potent KCNQ4 and KCNQ5 Channel Agonists with Improved Specificity” (ACS Med Chem Lett, 2019):
Active and inactive are the calls of the source. No cut-off for these calls is given here.

What was measured:
Format in all cases: cell-based
[1] = target: Potassium voltage-gated channel subfamily KQT member 2 (Rattus norvegicus) (UniProt O88943); test: Activity at rat KCNQ2 expressed in CHOK1 cells assessed as ratio of amplitude of outward current in presence of test compound to amplitude of outward current in absence of test compound at 10 uM at -10 mV by whole cell patch clamp assay
Method in brief: (§1)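 CHO-K1 cells expressing the channel, whole-cell voltage clamp, compound at 10 μM. Read-out is the outward current ratio I/I0 with and without compound, taken at −10 mV. I/I0 > 1 counts as activation and < 1 as inhibition. More than four cells per compound.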

[2] = target: T1, Potassium voltage-gated channel subfamily KQT member 4 (Homo sapiens) (UniProt P56696); test: Activity at human KCNQ4 expressed in CHOK1 cells assessed as ratio of amplitude of outward current in presence of test compound to amplitude of outward current in absence of test compound at 10 uM at -10 mV by whole cell patch clamp assay; method in brief: as §1
T1 sequence (whole entry): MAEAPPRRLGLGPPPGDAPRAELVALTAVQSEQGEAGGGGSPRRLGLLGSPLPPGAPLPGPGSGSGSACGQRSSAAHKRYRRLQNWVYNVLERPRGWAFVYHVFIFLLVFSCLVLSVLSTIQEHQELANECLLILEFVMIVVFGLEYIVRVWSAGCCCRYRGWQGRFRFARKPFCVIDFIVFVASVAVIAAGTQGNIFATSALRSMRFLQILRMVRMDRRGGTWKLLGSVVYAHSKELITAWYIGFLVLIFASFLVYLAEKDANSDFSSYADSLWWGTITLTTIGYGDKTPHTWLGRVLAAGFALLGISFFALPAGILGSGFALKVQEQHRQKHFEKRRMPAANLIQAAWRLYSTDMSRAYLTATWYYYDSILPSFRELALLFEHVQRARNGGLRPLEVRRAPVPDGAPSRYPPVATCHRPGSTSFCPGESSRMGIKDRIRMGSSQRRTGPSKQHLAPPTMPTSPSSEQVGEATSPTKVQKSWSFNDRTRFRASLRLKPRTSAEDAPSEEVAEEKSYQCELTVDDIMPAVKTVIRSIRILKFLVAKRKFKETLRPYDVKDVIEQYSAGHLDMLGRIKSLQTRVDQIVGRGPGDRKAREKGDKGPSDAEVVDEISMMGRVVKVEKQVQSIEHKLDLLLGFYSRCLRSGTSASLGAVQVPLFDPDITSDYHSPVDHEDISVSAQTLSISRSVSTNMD

[3] = target: T2, Potassium voltage-gated channel subfamily KQT member 5 (Homo sapiens, UniProt Q9NR82); test: Activity at human KCNQ5 expressed in CHOK1 cells assessed as ratio of amplitude of outward current in presence of test compound to amplitude of outward current in absence of test compound at 10 uM at -10 mV by whole cell patch clamp assay; method in brief: as §1
[4] = target: T3, Potassium voltage-gated channel subfamily KQT member 4 (Homo sapiens, UniProt P56696); test: Agonist activity at human KCNQ4 expressed in CHOK1 cells by whole cell patch clamp assay
T3 sequence (P56696 whole entry): T1 sequence (whole entry)
Method in brief: (§2)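 Concentration–response by whole-cell voltage clamp in CHO-K1 cells transiently expressing the homomeric channel. EC50 and Hill coefficient come from fitting outward currents recorded across the tested concentrations.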

[5] = target: T2, Potassium voltage-gated channel subfamily KQT member 5; test: Agonist activity at human KCNQ5 expressed in CHOK1 cells by whole cell patch clamp assay; method in brief: as §2
[6] = target: T4, Potassium voltage-gated channel subfamily KQT member 2 (Rattus norvegicus, UniProt O88943); test: Agonist activity at rat KCNQ2 expressed in CHOK1 cells by whole cell patch clamp assay; method in brief: as §2
[7] = target: T5, Potassium voltage-gated channel subfamily KQT member 3 (Rattus norvegicus, UniProt O88944); test: Agonist activity at rat KCNQ3 expressed in CHOK1 cells assessed as increase in amplitude of outward current at 10 uM by whole cell patch clamp assay relative to control
T5 sequence (O88944 whole entry): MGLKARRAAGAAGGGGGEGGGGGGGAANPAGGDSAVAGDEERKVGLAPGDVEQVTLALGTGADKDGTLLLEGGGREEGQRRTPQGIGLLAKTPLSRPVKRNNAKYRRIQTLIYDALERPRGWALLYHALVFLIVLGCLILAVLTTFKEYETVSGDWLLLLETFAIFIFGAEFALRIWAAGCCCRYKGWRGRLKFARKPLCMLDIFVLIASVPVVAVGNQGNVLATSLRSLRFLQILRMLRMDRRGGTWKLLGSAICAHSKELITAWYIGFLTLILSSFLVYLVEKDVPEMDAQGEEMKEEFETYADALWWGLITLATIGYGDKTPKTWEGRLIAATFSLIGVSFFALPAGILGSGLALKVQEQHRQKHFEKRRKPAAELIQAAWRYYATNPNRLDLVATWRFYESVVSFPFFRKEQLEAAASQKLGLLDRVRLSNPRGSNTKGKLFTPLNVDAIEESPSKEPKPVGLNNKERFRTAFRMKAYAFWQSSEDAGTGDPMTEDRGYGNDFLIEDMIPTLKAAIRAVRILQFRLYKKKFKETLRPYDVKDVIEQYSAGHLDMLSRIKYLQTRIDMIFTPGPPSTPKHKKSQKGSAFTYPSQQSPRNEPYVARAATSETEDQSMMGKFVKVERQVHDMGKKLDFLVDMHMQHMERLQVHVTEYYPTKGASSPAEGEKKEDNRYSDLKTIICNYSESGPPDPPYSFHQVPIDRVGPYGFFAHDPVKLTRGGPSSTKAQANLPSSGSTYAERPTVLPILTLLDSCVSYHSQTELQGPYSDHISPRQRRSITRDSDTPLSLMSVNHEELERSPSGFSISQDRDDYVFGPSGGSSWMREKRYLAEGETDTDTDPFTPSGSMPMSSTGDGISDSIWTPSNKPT
Method in brief: (§3)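 Individual KCNQ subtypes and KCNQ2/3 heteromers transfected into CHO cells, whole-cell recording before and after 10 μM compound. Cells held at −80 mV, stepped from −90 to +60 mV in 10 mV increments for 1500 ms, then to −120 mV for 500 ms. Currents compared at −10 and +60 mV.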

[8] = target: Voltage-gated potassium channel, KQT; KCNQ2(Kv7.2)/KCNQ3(Kv7.3) (Homo sapiens, UniProt O43526+O43525); test: Agonist activity at KCNQ2/KCNQ3 (unknown origin) expressed in CHOK1 cells assessed as increase in amplitude of outward current at 10 uM by whole cell patch clamp assay relative to control; method in brief: as §3
[9] = target: T4, Potassium voltage-gated channel subfamily KQT member 2; test: Activation of rat homomeric KCNQ2 expressed in CHOK1 cells assessed as outward current amplitude up to 30 uM by whole cell patch clamp assay
Method in brief: (§4)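 Homomeric KCNQ2 in CHO-K1 cells, whole-cell voltage clamp, compound applied over 1–30 μM. Change in outward current amplitude was read against the pre-drug current, including at 30 μM.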

[10] = target: Potassium voltage-gated channel subfamily KQT member 2 (Rattus norvegicus) (UniProt O88943); test: Inhibition of rat homomeric KCNQ2 expressed in CHOK1 cells assessed as effect on outward current amplitude at 30 uM by whole cell patch clamp assay; method in brief: as §4
[11] = target: Potassium voltage-gated channel subfamily KQT member 2 (Rattus norvegicus) (UniProt O88943); test: Effect on voltage-dependent activation of rat KCNQ2 expressed in CHOK1 cells assessed as negative shift in current activation curve at 10 uM by whole cell patch clamp assay
[12] = target: T1, Potassium voltage-gated channel subfamily KQT member 4 (Homo sapiens); test: Effect on voltage-dependent activation of human KCNQ4 expressed in CHOK1 cells assessed as negative shift in current activation curve at 10 uM by whole cell patch clamp assay
[13] = target: Potassium voltage-gated channel subfamily KQT member 2 (Rattus norvegicus) (UniProt O88943); test: Channel opening activity at rat KCNQ2 expressed in CHOK1 cells at 10 uM at -60 mV by whole cell patch clamp assay
[14] = target: T1, Potassium voltage-gated channel subfamily KQT member 4 (Homo sapiens); test: Channel opening activity at human KCNQ4 expressed in CHOK1 cells at 10 uM at -60 mV by whole cell patch clamp assay
[15] = target: Potassium voltage-gated channel subfamily KQT member 2 (Rattus norvegicus) (UniProt O88943); test: Inhibition of rat KCNQ2 expressed in CHOK1 cells at 10 uM at -10 mV by whole cell patch clamp assay relative to control; method in brief: as §1

T2 sequence (Q9NR82 whole entry): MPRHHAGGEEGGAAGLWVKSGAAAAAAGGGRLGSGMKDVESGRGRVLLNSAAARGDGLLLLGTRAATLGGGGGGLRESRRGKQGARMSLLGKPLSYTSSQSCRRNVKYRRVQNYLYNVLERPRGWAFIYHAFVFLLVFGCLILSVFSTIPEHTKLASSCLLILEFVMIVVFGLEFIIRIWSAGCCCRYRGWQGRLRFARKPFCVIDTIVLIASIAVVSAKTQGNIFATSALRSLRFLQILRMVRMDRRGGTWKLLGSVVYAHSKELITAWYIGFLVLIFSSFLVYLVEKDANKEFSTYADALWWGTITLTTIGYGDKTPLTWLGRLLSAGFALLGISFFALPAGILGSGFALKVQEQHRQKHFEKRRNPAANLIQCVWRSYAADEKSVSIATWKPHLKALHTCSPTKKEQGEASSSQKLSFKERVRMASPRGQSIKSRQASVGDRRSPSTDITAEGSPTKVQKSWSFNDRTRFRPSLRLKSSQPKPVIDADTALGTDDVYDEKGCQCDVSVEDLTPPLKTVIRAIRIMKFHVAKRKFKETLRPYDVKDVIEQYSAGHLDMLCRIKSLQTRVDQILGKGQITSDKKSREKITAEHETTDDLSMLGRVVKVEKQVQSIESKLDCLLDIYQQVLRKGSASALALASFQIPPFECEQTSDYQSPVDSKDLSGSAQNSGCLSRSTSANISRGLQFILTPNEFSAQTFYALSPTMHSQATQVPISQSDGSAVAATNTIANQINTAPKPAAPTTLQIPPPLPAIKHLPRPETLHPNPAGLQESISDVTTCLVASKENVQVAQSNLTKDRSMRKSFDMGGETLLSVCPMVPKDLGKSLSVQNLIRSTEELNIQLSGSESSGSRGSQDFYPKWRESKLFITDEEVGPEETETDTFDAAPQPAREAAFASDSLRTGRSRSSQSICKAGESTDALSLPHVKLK
T4 sequence (O88943 whole entry): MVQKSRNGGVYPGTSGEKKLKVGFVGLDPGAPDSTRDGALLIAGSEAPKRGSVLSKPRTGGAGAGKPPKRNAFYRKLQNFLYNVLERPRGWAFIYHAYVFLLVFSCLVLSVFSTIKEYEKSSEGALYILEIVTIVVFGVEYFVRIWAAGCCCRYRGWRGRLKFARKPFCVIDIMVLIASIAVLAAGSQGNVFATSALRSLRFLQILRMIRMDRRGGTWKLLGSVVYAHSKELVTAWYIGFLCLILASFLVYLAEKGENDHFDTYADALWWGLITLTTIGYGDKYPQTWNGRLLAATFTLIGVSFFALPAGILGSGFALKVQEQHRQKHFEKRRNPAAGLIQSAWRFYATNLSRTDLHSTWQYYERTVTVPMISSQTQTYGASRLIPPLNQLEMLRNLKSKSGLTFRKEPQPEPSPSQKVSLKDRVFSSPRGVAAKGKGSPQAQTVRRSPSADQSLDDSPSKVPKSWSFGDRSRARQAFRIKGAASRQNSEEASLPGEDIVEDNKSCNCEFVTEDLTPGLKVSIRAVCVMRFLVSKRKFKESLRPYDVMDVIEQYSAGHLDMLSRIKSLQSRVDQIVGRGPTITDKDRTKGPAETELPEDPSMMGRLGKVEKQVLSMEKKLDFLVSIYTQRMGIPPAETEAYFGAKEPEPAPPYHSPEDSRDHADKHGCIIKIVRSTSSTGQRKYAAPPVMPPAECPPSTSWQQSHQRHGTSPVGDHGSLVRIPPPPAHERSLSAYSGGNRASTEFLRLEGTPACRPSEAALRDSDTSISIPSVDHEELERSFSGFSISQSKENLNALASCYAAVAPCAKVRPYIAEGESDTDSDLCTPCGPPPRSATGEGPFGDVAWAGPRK
Sequence of Potassium voltage-gated channel subfamily KQT member 2 (Rattus norvegicus) (O88943 whole entry): as above
Sequence of Voltage-gated potassium channel, KQT; KCNQ2(Kv7.2)/KCNQ3(Kv7.3) (O43526 whole entry): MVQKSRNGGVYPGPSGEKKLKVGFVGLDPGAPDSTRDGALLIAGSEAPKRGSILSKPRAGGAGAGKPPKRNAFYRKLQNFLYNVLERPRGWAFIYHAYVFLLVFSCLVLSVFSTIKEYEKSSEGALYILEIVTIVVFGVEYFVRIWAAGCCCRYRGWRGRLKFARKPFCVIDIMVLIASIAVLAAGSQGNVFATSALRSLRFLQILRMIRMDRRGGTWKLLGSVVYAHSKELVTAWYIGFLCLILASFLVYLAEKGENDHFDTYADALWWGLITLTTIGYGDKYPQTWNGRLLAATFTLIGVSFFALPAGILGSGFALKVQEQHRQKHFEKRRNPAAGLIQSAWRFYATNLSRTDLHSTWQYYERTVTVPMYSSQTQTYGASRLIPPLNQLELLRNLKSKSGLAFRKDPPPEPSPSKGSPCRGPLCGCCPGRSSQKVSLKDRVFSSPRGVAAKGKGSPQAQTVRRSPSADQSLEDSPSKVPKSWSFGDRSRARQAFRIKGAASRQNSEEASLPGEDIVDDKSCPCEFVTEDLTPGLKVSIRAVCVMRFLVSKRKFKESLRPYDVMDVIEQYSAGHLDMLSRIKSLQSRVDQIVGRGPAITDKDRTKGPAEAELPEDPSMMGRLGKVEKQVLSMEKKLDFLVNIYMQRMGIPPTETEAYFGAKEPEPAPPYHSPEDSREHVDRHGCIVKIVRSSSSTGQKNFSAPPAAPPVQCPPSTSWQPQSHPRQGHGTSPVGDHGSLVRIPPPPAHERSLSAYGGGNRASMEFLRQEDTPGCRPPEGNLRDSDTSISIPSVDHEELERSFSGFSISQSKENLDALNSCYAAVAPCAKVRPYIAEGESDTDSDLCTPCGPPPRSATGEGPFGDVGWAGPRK
Sequence of Voltage-gated potassium channel, KQT; KCNQ2(Kv7.2)/KCNQ3(Kv7.3) (O43525 whole entry): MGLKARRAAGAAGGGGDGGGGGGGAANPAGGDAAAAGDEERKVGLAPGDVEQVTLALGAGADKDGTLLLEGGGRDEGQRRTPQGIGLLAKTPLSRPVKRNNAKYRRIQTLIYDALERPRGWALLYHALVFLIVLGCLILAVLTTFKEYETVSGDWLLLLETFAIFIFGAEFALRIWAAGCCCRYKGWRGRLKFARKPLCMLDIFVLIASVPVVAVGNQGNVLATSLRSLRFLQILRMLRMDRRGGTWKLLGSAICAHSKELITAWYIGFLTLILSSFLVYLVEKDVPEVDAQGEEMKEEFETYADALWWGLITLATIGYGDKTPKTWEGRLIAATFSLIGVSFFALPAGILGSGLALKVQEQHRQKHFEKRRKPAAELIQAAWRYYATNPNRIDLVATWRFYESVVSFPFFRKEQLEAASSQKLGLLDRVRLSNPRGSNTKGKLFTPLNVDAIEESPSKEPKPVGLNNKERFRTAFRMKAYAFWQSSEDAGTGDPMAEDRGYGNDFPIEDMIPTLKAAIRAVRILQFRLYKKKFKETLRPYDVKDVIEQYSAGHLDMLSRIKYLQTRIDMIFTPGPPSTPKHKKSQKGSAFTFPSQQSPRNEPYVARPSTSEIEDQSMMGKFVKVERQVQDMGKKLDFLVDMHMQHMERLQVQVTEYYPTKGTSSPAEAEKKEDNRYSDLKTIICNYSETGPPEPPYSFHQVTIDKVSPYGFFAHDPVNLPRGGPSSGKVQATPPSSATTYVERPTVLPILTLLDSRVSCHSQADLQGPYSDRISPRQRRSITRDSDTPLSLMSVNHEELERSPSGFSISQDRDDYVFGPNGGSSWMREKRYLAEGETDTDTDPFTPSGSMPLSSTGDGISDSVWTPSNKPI

Structure (SMILES) | Ratio [1] | Ratio [2] | Ratio [3] | other results
C#CCN(Cc1ccc(F)cc1)c1ccc(NC(=O)OCC)c(NC(=O)OCC(C)C)c1 | 1.04 | 5.19 | 4.84 | –
C#CCN(Cc1ccc(F)cc1)c1ccc(NC(=O)Oc2ccccc2)c(NC(=O)Oc2ccccc2)c1 | 0.91 | 1.22 | 1.16 | –
C#CCN(Cc1ccc(F)cc1)c1ccc(NC(=O)OCC)c(NC(=O)OCCC)c1 | 1.07 | 3.95 | 5.81 | –
CCOC(=O)Nc1ccc(N(CC#Cc2ccccc2)Cc2ccc(F)cc2)cc1NC(=O)OCC | 1.26 | 1.54 | 1.13 | –
C#CCN(Cc1ccc(F)cc1)c1ccc(NC(=O)OC2CCCC2)c(NC(=O)OC2CCCC2)c1 | 0.21 | 0.88 | 1.25 | –
CCOC(=O)Nc1ccc(N(CC=C(C)C)Cc2ccc(F)cc2)cc1NC(=O)OCC | 0.66 | 3.63 | 1.37 | –
C#CCN(Cc1ccc(F)cc1)c1ccc(NC(=O)OC(C)(C)C)c(NC(=O)OCC)c1 | 1.07 | 7.71 | 4.59 | EC50 [4]: 1.42 µM; EC50 [5]: 1.37 µM; EC50 [6]: > 30 µM
C#CCN(Cc1ccc(F)cc1)c1ccc(NC(=O)OCC)c(NC(=O)OCC=C)c1 | 0.96 | 3.68 | 4.67 | –
C#CCN(Cc1ccc(F)cc1)c1ccc(NC(=O)OCC)c(NC(=O)OC(C)(C)C)c1 | 1.16 | 6.37 | 4.58 | EC50 [4]: 0.78 µM; EC50 [5]: 1.68 µM; EC50 [6]: > 30 µM; fold change (FC) [7]: 1.5; fold change (FC) [8]: 1.5; Activity [9]: Not Active; inhibition [10]: Active; Activity [11]: inactive; Activity [12]: inactive; Activity [13]: inactive; Activity [14]: inactive
C#CCN(Cc1ccc(F)cc1)c1ccc(NC(=O)OCC=C)c(NC(=O)OCC=C)c1 | 0.67 | 2.21 | 5.26 | –
C#CCN(Cc1ccc(F)cc1)c1ccc(NC(=O)OC)c(NC(=O)OC)c1 | 1.37 | 4.77 | 2.89 | –
C=CCN(Cc1ccc(F)cc1)c1ccc(NC(=O)OCC)c(NC(=O)OCC)c1 | 0.3 | – | 1.49 | inhibition [15]: 70%
C#CCN(Cc1ccc(F)cc1)c1ccc(NC(=O)OC(C)(C)C)c(NC(=O)OC(C)(C)C)c1 | 1 | 3.05 | 5.32 | EC50 [4]: 2.03 µM; EC50 [5]: 2.43 µM; EC50 [6]: > 30 µM
C/C=C(\C)CN(Cc1ccc(F)cc1)c1ccc(NC(=O)OCC)c(NC(=O)OCC)c1 | 0.85 | 2.36 | 1.28 | –
C#CCN(Cc1ccc(F)cc1)c1ccc(NC(=O)OCCC)c(NC(=O)OCCC)c1 | 0.78 | 2.58 | 2.75 | –
C#CCN(Cc1ccc(F)cc1)c1ccc(NC(=O)OC2CCC2)c(NC(=O)OC2CCC2)c1 | 0.26 | 1.21 | 1.33 | –
CCOC(=O)Nc1ccc(NCc2ccc(F)cc2)cc1N [EZOGABINE] | 1.6 | – | – | EC50 [4]: 5.9 µM; EC50 [5]: 3.45 µM; EC50 [6]: 2.17 µM; Activity [11]: 20 to 30 mV; Activity [12]: 20 to 30 mV
C#CCN(Cc1ccc(F)cc1)c1ccc(NC(=O)OC2CC2)c(NC(=O)OC2CC2)c1 | 0.64 | 1.51 | 2.55 | –
C#CCN(Cc1ccc(F)cc1)c1ccc(NC(=O)OCC(C)C)c(NC(=O)OCC(C)C)c1 | 0.83 | 1.52 | 1.73 | –
C#CCN(Cc1ccc(F)cc1)c1ccc(NC(=O)OCC)c(NC(=O)OC(C)C)c1 | 0.94 | 5.01 | 5.71 | –
C/C=C/CN(Cc1ccc(F)cc1)c1ccc(NC(=O)OCC)c(NC(=O)OCC)c1 | 0.87 | 1.85 | 1.36 | –
C#CCN(Cc1ccc(F)cc1)c1ccc(NC(=O)OCC)c(NC(=O)OCc2ccccc2)c1 | 0.97 | 1.27 | 2.57 | –
C#CCN(Cc1ccc(F)cc1)c1ccc(NC(=O)OCc2ccccc2)c(NC(=O)OCc2ccccc2)c1 | 1.25 | 3.02 | 3.57 | –
CCOC(=O)Nc1ccc(N(CC2=CCCCC2)Cc2ccc(F)cc2)cc1NC(=O)OCC | 1.19 | 1.49 | 1.05 | –
C#CCN(Cc1ccc(F)cc1)c1ccc(NC(=O)OCCCC)c(NC(=O)OCCCC)c1 | 0.77 | 2.75 | 4.13 | –
C#CCN(Cc1ccc(F)cc1)c1ccc(NC(=O)OCC)c(NC(=O)OC)c1 | 0.61 | 2.56 | 3.34 | –
C#CCN(Cc1ccc(F)cc1)c1ccc(NC(=O)OC(C)C)c(NC(=O)OC(C)C)c1 | 0.35 | 1.33 | 3.11 | –
C#CCN(Cc1ccc(F)cc1)c1ccc(NC(=O)OCC)c(NC(=O)OCCCC)c1 | 1.06 | 4.16 | 3.62 | –
